Results of several laboratories.
Protocols differ between the studies behind these lines.
Cell line: MCF7
Observed: cell growth or viability

The viability of O=C(NCc1cn(Cc2ccc(Cl)cc2)nn1)Nc1ccc(Cl)cc1 is reported as 83.3% (CCK-8; 50 µM; 72 h).
The GI50 of Cc1n[nH]c2ccc3nc(-c4ccc(C(=O)NCCN(C)C)cc4)c4c(c3c12)CCCC4 is reported as 2400 nM (72 h).
COc1ccc(NC(=O)NCc2cn(Cc3ccccc3C)nn2)cc1 gave a viability of 98.7% (CCK-8; 50 µM; 72 h).
The EC50 of C[C@H](Nc1ccc2c(c1)OCCn1cc(N3C(=O)OC[C@H]3C(F)F)nc1-2)C(N)=O is reported as 129 nM (ATP luminescence; 5 days).
O=C(NN=Cc1ccc(O)cc1)c1nc2ccccc2s1 gave a cell death of 38.1% (MTT; 100 µM; 48 h).
With NC(=O)C1CCCN1C(=O)Nc1ccccc1/N=c1\cc(-c2ccc3c(c2)OCCO3)oc2cc(F)ccc12 (centres unmarked) the inhibition was 7.19% (CCK-8; 1 µM).
COc1ccc(NC(=O)Nc2cccc(-c3cn(Cc4ccc(Br)cc4)nn3)c2)cc1 gave a viability of 95.6% (CCK-8; 50 µM; 48 h).
NCCC(=O)Nc1cccc(/N=c2\cc(-c3ccc4c(c3)OCO4)oc3ccccc23)c1 has an inhibition of 15.7% (CCK-8; 1 µM).
With COc1ccc(NC(=O)NCc2cn(Cc3ccc(Cl)cc3)nn2)cc1 the viability was 95.3% (CCK-8; 50 µM; 72 h).
For NCCC(=O)Nc1ccccc1/N=c1\cc(-c2ccc3nc(N)oc3c2)oc2cc(O)ccc12, the inhibition was 9.96% (CCK-8; 1 µM).
CN(C)CCNC(=O)c1ccc(-c2nc3ccc4[nH]ncc4c3c3c2CCCC3)cc1 gave a GI50 of 3340 nM (72 h).
For O=C(Nc1ccc(Cl)cc1)Nc1ccc(-c2cn(Cc3cccc(Cl)c3)nn2)cc1, the viability was 91.8% (CCK-8; 50 µM; 48 h).
For COCCC(=O)Nc1ccccc1/N=c1\cc(-c2ccc3nc(N)oc3c2)oc2ccccc12, the inhibition was 7.99% (CCK-8; 1 µM).
COc1ccc(NC(=O)NCc2cn(Cc3ccc(C)cc3)nn2)cc1 gave a viability of 97.7% (CCK-8; 50 µM; 48 h).
For O=C(Nc1cccc(-c2cn(Cc3ccc(Br)cc3)nn2)c1)Nc1ccccc1Br, the viability was 89.7% (CCK-8; 50 µM; 48 h).
COc1ccc(C=NNC(=O)c2nc3ccccc3s2)cc1OS(C)(=O)=O has a cell death of 32.3% (MTT; 100 µM; 48 h).
With C[C@H](N)C(=O)Nc1ccccc1/N=c1\cc(-c2ccc3c(c2)OCO3)oc2ccccc12 the inhibition was 8.48% (CCK-8; 1 µM).
With O=C(Nc1ccc(-c2cn(Cc3ccc(Cl)cc3)nn2)cc1)Nc1ccccc1Br the viability was 104% (CCK-8; 50 µM; 72 h).
With NCC(=O)Nc1ccccc1/N=c1\cc(-c2ccc3c(c2)OCCO3)oc2ccccc12 the inhibition was -1.21% (CCK-8; 1 µM).
With COc1ccc(NC(=O)Nc2cccc(-c3cn(Cc4ccccc4C)nn3)c2)cc1 the viability was 94.8% (CCK-8; 50 µM; 48 h).
